{
  "source": "ChEMBL document CHEMBL1122809",
  "about": "“Improved synthesis and antitumor activity of 2-bromo-2'-deoxyadenosine” (1984)",
  "key": {"[1]": {"tested_on": "L1210", "assay": "Antitumor activity expressed as life span was determined against inoculated L1210 leukemia cells (1*10e5) in mice by 11.3 mg/kg dosage of compound (qd (x 3), for days 1, 4, 7)", "format": "functional, Mus musculus", "outline": "(§1)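 Female mice (~18 g, housed six per cage) received L1210 cells intraperitoneally on day 0. Drug was made fresh and injected at 0.01 mL/g; the stated dose is per injection. Controls received the same volume of 0.154 M NaCl. Survival was followed, with deaths assigned to tumour by necropsy or to drug toxicity by set criteria. Life span is given as mean ± SD.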"}, "[2]": {"tested_on": "L1210", "assay": "Antitumor activity expressed as life span was determined against inoculated L1210 leukemia cells (1*10e5) in mice by 22.5 mg/kg dosage of compound (qd (x 3), for days 1, 4, 7,10,13,16)", "format": "functional, Mus musculus", "outline": "as §1"}, "[3]": {"tested_on": "L1210", "assay": "Antitumor activity expressed as life span was determined against inoculated L1210 leukemia cells (1*10e5) in mice by 22.5 mg/kg dosage of compound (qd (x 3), for days 1,5,9)", "format": "functional, Mus musculus", "outline": "as §1"}, "[4]": {"tested_on": "L1210", "assay": "Antitumor activity expressed as life span was determined against inoculated L1210 leukemia cells (1*10e5) in mice by 45 mg/kg dosage of compound (qd (x 3), for days 1, 4, 7)", "format": "functional, Mus musculus", "outline": "as §1"}, "[5]": {"tested_on": "L1210", "assay": "Antitumor activity expressed as life span was determined against inoculated L1210 leukemia cells (1*10e5) in mice by 45 mg/kg dosage of compound (qd (x 3), for days 1,5,9)", "format": "functional, Mus musculus", "outline": "as §1"}, "[6]": {"tested_on": "L1210", "assay": "Antitumor activity expressed as life span was determined against inoculated L1210 leukemia cells (1*10e5) in mice by 5.6 mg/kg dosage of compound (qd (x 3), for days 1, 4, 7)", "format": "functional, Mus musculus", "outline": "as §1"}, "[7]": {"tested_on": "L1210", "assay": "Antitumor activity expressed as life span was determined against inoculated L1210 leukemia cells (1*10e6) in mice by 110 mg/kg dosage of compound (qd (x 3), for days 1- 7)", "format": "functional, Mus musculus", "outline": "as §1"}, "[8]": {"tested_on": "L1210", "assay": "Antitumor activity expressed percentage increase in life span was determined against inoculated L1210 leukemia cells (1*10e5) in mice by 45 mg/kg dosage of compound (qd (x 3), for days 1,5,9)", "format": "functional", "settings": "Mus musculus", "outline": "(§2)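 L1210 cells were given intraperitoneally to female mice (~18 g). Freshly prepared drug was injected at 0.01 mL/g, dose per injection, and saline-injected controls were run. The end point was duration of survival. ILS was calculated as percent increase in mean life span over controls. Mice surviving 60 days or more counted as long-term survivors, scored as 60 days.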"}, "[9]": {"tested_on": "L1210", "assay": "Antitumor activity expressed percentage increase in life span was determined against inoculated L1210 leukemia cells (1*10e5) in mice by 5.6 mg/kg dosage of compound (qd (x 3), for days 1, 4, 7,10,13,16)", "format": "functional", "settings": "Mus musculus", "outline": "as §2"}, "[10]": {"tested_on": "L1210", "assay": "Antitumor activity expressed percentage increase in life span was determined against inoculated L1210 leukemia cells (1*10e5) in mice by 5.6 mg/kg dosage of compound (qd (x 3), for days 1,5,9)", "format": "functional", "settings": "Mus musculus", "outline": "as §2"}, "[11]": {"tested_on": "M5076", "assay": "Antitumor activity was evaluated by measuring mean life span in tumor (M5076) inoculated mice at 11.3 mg/kg (qd3hx8),days 1-34", "format": "functional, Mus musculus", "outline": "(§3)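 Female mice of about 18 g received subcutaneous M5076 implants matching those used for serial passage. Drug was freshly prepared and injected at 0.01 mL/g every 3 h (×8) on every 3rd day from day 1 to day 34, with the dose stated per injection. Controls received 0.154 M NaCl. Groups held 18 mice (11 in one group). Mean life span was reported as mean ± SD, and tumor volume was also assessed.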"}, "[12]": {"tested_on": "L1210", "assay": "Antitumor activity expressed as life span was determined against inoculated L1210 leukemia cells (1*10e6) in mice by 90 mg/kg dosage of compound (qd (x 3), for days 1- 7)", "format": "functional, Mus musculus", "outline": "as §1"}, "[13]": {"tested_on": "L1210", "assay": "Antitumor activity expressed as life span was determined against inoculated L1210 leukemia cells (1*10e6) in mice by 180 mg/kg dosage of compound (qd (x 3), for days 1, 4, 7)", "format": "functional, Mus musculus", "outline": "as §1"}, "[14]": {"tested_on": "L1210", "assay": "Antitumor activity expressed as life span was determined against inoculated L1210 leukemia cells (1*10e6) in mice by 30 mg/kg dosage of compound (qd (x 3), for days 1- 7)", "format": "functional, Mus musculus", "outline": "as §1"}, "[15]": {"tested_on": "L1210", "assay": "Antitumor activity expressed percentage increase in life span was determined against inoculated L1210 leukemia cells (1*10e5) in mice by 11.3 mg/kg dosage of compound (qd (x 3), for days 1, 4, 7)", "format": "functional", "settings": "Mus musculus", "outline": "as §2"}, "[16]": {"tested_on": "L1210", "assay": "Antitumor activity expressed percentage increase in life span was determined against inoculated L1210 leukemia cells (1*10e5) in mice by 11.3 mg/kg dosage of compound (qd (x 3), for days 1, 4, 7,10,13,16)", "format": "functional", "settings": "Mus musculus", "outline": "as §2"}, "[17]": {"tested_on": "L1210", "assay": "Antitumor activity expressed percentage increase in life span was determined against inoculated L1210 leukemia cells (1*10e5) in mice by 22.5 mg/kg dosage of compound (qd (x 3), for days 1,5,9)", "format": "functional", "settings": "Mus musculus", "outline": "as §2"}, "[18]": {"tested_on": "L1210", "assay": "Antitumor activity expressed percentage increase in life span was determined against inoculated L1210 leukemia cells (1*10e6) in mice by 110 mg/kg dosage of compound (qd (x 3), for days 1-7)", "format": "functional", "settings": "Mus musculus", "outline": "as §2"}, "[19]": {"tested_on": "M5076", "assay": "Antitumor activity was evaluated by measuring mean life span in tumor (M5076) inoculated mice at 22.5 mg/kg (qd3hx8),days 1,4,7,15,18,21", "format": "functional, Mus musculus", "outline": "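Female mice of about 18 g received subcutaneous M5076 implants like those used for serial passage. Drug was prepared just before use and injected at 0.01 mL/g every 3 h (×8) on days 1, 4, 7, 15, 18 and 21, with the dose stated per injection. Controls received 0.154 M NaCl, and groups held 18 mice. Survival and tumor volume were recorded, and %ILS was derived from mean life span.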"}, "[20]": {"tested_on": "M5076", "assay": "Antitumor activity was evaluated by measuring mean life span in tumor (M5076) inoculated mice at 22.5 mg/kg (qd3hx8),days 1-34", "format": "functional, Mus musculus", "outline": "as §3"}, "[21]": {"tested_on": "L1210", "assay": "Antitumor activity expressed percentage increase in life span was determined against inoculated L1210 leukemia cells (1*10e6) in mice by 70 mg/kg dosage of compound (qd (x 3), for days 1, 4, 7)", "format": "functional", "settings": "Mus musculus", "outline": "(§4)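 Female mice of about 18 g (BDF1, DBA/2 or C57Bl/6 stocks used) were inoculated intraperitoneally with 1 × 10^6 L1210 cells. Freshly prepared drug was given once daily from about 24 h after inoculation at 0.01 mL/g, with the dose stated per injection. Controls received 0.154 M NaCl, and groups held 6 mice. %ILS was taken from mean survival, with mice alive at 60 days or more counted as 60 days.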"}, "[22]": {"tested_on": "L1210", "assay": "Antitumor activity expressed percentage increase in life span was determined against inoculated L1210 leukemia cells (1*10e6) in mice by 90 mg/kg dosage of compound (qd (x 3), for days 1- 7)", "format": "functional", "settings": "Mus musculus", "outline": "as §4"}, "[23]": {"tested_on": "L1210", "assay": "Antitumor activity expressed as life span was determined against inoculated L1210 leukemia cells (1*10e6) in mice by 50 mg/kg dosage of compound (qd (x 3), for days 1- 7)", "format": "functional, Mus musculus", "outline": "as §1"}, "[24]": {"tested_on": "L1210", "assay": "Antitumor activity expressed as life span was determined against inoculated L1210 leukemia cells (1*10e6) in mice by 70 mg/kg dosage of compound (qd (x 3), for days 1- 7)", "format": "functional, Mus musculus", "outline": "as §1"}, "[25]": {"tested_on": "B16 melanoma (mouse)", "assay": "Antitumor activity was evaluated by measuring mean life span in tumor (B16 melanoma) inoculated mice at 22.5 mg/kg (qd3hx8),days 1,4,7,10"}},
  "data": [
    {"smiles": "Nc1nc(Br)nc2c1ncn2[C@H]1C[C@H](O)[C@@H](CO)O1", "values": [
      {"measurement": "Life span", "setting": "[1]", "result": 14.33, "unit": "days"},
      {"measurement": "Life span", "setting": "[2]", "result": 20.67, "unit": "days"},
      {"measurement": "Life span", "setting": "[3]", "result": 21.42, "unit": "days"},
      {"measurement": "Life span", "setting": "[4]", "result": 37.92, "unit": "days"},
      {"measurement": "Life span", "setting": "[5]", "result": 37.73, "unit": "days"},
      {"measurement": "Life span", "setting": "[6]", "result": 11.75, "unit": "days"},
      {"measurement": "Life span", "setting": "[7]", "result": 4.17, "unit": "days"},
      {"measurement": "ILS at 45 mg/kg", "setting": "[8]", "result": 387, "unit": "%"},
      {"measurement": "ILS at 5.6 mg/kg", "setting": "[9]", "result": 45, "unit": "%"},
      {"measurement": "ILS at 5.6 mg/kg", "setting": "[10]", "result": 59, "unit": "%"},
      {"measurement": "Life span", "setting": "[11]", "result": 39.72, "unit": "days"},
      {"measurement": "Life span", "setting": "[12]", "result": 4.83, "unit": "days"},
      {"measurement": "Life span", "setting": "[13]", "result": 5, "unit": "days"},
      {"measurement": "Life span", "setting": "[14]", "result": 7.67, "unit": "days"},
      {"measurement": "ILS at 11.3 mg/kg", "setting": "[15]", "result": 95, "unit": "%"},
      {"measurement": "ILS at 11.3 mg/kg", "setting": "[16]", "result": 128, "unit": "%"},
      {"measurement": "ILS at 22.5 mg/kg", "setting": "[17]", "result": 176, "unit": "%"},
      {"measurement": "ILS at 110 mg/kg", "setting": "[18]", "result": 0, "unit": "%"},
      {"measurement": "Life span", "setting": "[19]", "result": 43.33, "unit": "days"},
      {"measurement": "Life span", "setting": "[20]", "result": 46.41, "unit": "days"},
      {"measurement": "ILS at 70 mg/kg", "setting": "[21]", "result": 3, "unit": "%"},
      {"measurement": "ILS at 90 mg/kg", "setting": "[22]", "result": 0, "unit": "%"},
      {"measurement": "Life span", "setting": "[23]", "result": 9, "unit": "days"},
      {"measurement": "Life span", "setting": "[24]", "result": 7, "unit": "days"},
      {"measurement": "Life span", "setting": "[25]", "result": 20.89, "unit": "days"}
    ]}
  ]
}
